Assay: Toxicity liver stage against HepG2, at 10uM
Type: cell-based
Design: test concentration 10 uM, cell line HepG2-A16-CD81EGFP
Settings: human, HepG2-A16-CD81EGFP cells; read-out: INHIBITION
Summary of the method: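 Uninfected HepG2-A16-CD81EGFP cells, 3 × 10^3 per well, 1536-well, plated on prespotted compound at 10 μM final, parasite-free screening media added to match infected plates; puromycin 10 μM positive, DMSO 0.5% negative; run in parallel with 48 h PbLuc assay at 37 °C, 5% CO2; viability by CellTiter-Glo luminescence, normalized to controls.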

Row | SMILES | cytotoxicity at 10 µM [%]
1 | CN1CCCCc2c1nc1c(c2N)CCCC1 | -0.675
2 | CN(C)[C@@H]1CO[C@H](CNC(=O)c2ccccc2)[C@H]1O | -1.9
3 | CCOc1nc2cnccc2n(CC(=O)NCc2ccc(C)cc2)c1=O | -0.0308
4 | COc1ccc(CC(=O)NCCCc2nnc3nc(C)cc(C)n23)cc1 | 4.45
5 | Cc1nc(Cc2ccccc2)nc2sc(C(=O)O)c(C)c12 | 0.986
6 | N#Cc1cccnc1OC1CCN(C(=O)NCc2ccccc2)CC1 | 1.38
7 | CS(=O)(=O)N1CCn2c(C(=O)N3CCOCC3)cnc2C1 | -4.63
8 | COc1cccc(CNC(=O)c2nc3c(o2)CN(S(C)(=O)=O)C3)c1 | 8.65
9 | COCCO[C@@H]1CCN(C(=O)c2ccnnc2)[C@H]1Cc1cnn(C)c1 | 7.6
10 | COCCN1C[C@@H]2CN(c3ncc(F)cn3)C[C@@H]2C1=O | 9.49
11 | COc1ccc(-c2cc3nn(CC(=O)NC(C)C)c(=O)n3c(C)n2)cc1 | 1.81
12 | COCC1c2c(cnn2CC2CC2)CCN1Cc1ccc(OC)cc1 (centres undefined) | 83.3
13 | NC(=O)c1cn[nH]c1C1CCCN1C(=O)COc1ccccc1 (centres undefined) | -3.93
14 | NC(=O)C1(Cc2ccc(-c3ccccc3)cc2)CCNC1 (centres undefined) | 11.5
15 | CC1(C(N)=O)CCCN(c2cnccn2)C1 (centres undefined) | -17.8
16 | NC(=O)CN1CCC2(CC1)C[C@@H](O)[C@H](c1ccccc1)NC2=O | -23
17 | COCCN1CCN(Cc2cnc(C(C)C)nc2)CC1 | 10.6
18 | O=C(CCn1ncc2ccccc21)N1CCCC(Cc2cccnc2)C1 (centres undefined) | -1.83
19 | CC(C)C(=O)N1Cc2ccccc2CC2(CCCCN2C)C1 (centres undefined) | 9.15
20 | COc1ccc(N2CCC(N(C)C(=O)Nc3ccncc3)CC2)cc1 | 3.12
21 | CS(=O)(=O)CCSc1nnc(Cc2ccccc2F)o1 | 0.313
22 | CCC(NC(=O)c1cccc(N2CCCC2=O)c1)c1ccc(OC)cc1 (centres undefined) | -62.3

Row | SMILES | cytotoxicity at 10 µM [%]
23 | CNC(=O)C1CCCCN1C(=O)CCn1cnc2sccc2c1=O (centres undefined) | -7.18
24 | O=C(CCn1cccn1)NCCOc1ncc(Cl)cc1Cl | -3.82
25 | COc1ccsc1C(=O)NC1CCN(c2ccc(C#N)cc2)CC1 | -1.03
26 | Cc1cc(NC(=O)N2CCN(C)CC2C)n(CCC#N)n1 (centres undefined) | 2.35
27 | CCC(O)CN(Cc1ccccc1)S(=O)(=O)c1cnc(C)s1 (centres undefined) | -42.5
28 | CC(C)(C(=O)N1CCC(C(N)=O)C1)c1ccccc1F (centres undefined) | 4.68
29 | O=C(c1cc(-n2cccn2)ccn1)N1CCOc2ccncc21 | 10.6
30 | CCc1nc2n(n1)CC(NCc1nc3ccccc3nc1C)CC2 (centres undefined) | -141
31 | Cc1nccn1-c1ccc(C(C)NCc2cccn2C)cc1 (centres undefined) | 8.61
32 | CS(=O)(=O)CCN1CCC(Nc2c(Cl)cccc2C#N)CC1 | 2.22
33 | Cc1cc(C)n(-c2cncc(N3CCN(C(=O)CN(C)C)CC3)n2)n1 | -2.09
34 | Cc1cc(C)cc(OCC(O)CN2CCN(c3nccs3)CC2)c1 (centres undefined) | -7.32
35 | Cc1cnn(CC2CCCCN2CC(=O)N(C)Cc2ccc(C)o2)c1 (centres undefined) | 10.6
36 | Cc1cn2c(n1)CCC(NC(=O)CCCOCc1ccccc1)C2 (centres undefined) | -3.55
37 | Fc1cccc2[nH]c(CN3CCc4cncnc4C3)nc12 | -1.03
38 | CC(c1nc(C2CC2)no1)N(C)Cc1cccc(F)c1 (centres undefined) | -5.43
39 | COc1cc(F)c(NC(=O)N(C)Cc2cc(C)on2)cc1F | -4.25
40 | CC(NC(=O)c1cccs1)C(=O)NS(=O)(=O)Cc1ccc(C#N)cc1 (centres undefined) | 5.29
41 | Cc1nccn1-c1ccc(C(C)Nc2cnn(C)c(=O)c2Cl)cc1 (centres undefined) | 18.7
42 | CN(Cc1cccs1)C(=O)c1ccc(=O)n(C)c1 | -13.2
43 | Cc1ccc(C(NC(=O)Cc2nc3ncccn3n2)C2CC2)cc1 (centres undefined) | 5.06
44 | CCCN(CCC)S(=O)(=O)N(C)Cc1ccncc1 | 12.2

Row | SMILES | cytotoxicity at 10 µM [%]
45 | Cc1oc(-c2ccsc2)nc1CNCCn1cccn1 | -3.36
46 | CC(C)C(=O)Nc1ncn(Cc2cccc(Br)c2)n1 | -9.95
47 | NC(=O)C(NC(=O)c1cc(Cl)c[nH]1)c1ccccc1 (centres undefined) | -0.589
48 | CCn1nnc2c1C(COCC(=O)N(C)C)CN(Cc1ccoc1)C2 (centres undefined) | -2.98
49 | O=C(Cc1cccc(F)c1)N1CCc2ncnc(NC3CCC3)c2CC1 | -105
50 | COc1cc(N2CCCC3(CCN(c4cncnc4)C3=O)C2)ncn1 (centres undefined) | -103
51 | Cc1ccccc1C(=O)N1CCC2(CC1)CC(c1cnn(C)c1)CO2 (centres undefined) | -75
52 | COCCNC(=O)[C@H]1CN(c2nnc(C)s2)C[C@H]2OCC[C@@H]12 | -1.96
53 | CC(C)CC(=O)N1CCc2nc(N3CCOCC3)nc(NC(C)C)c2C1 | 2.86
54 | COCC(=O)N1CC(=O)c2sc(Nc3ccc(F)cc3F)nc2C1 | -7.02
55 | CCC(=O)N1CCN(Cc2cnc(C)nc2)[C@H]2CS(=O)(=O)C[C@H]21 | 12.3
56 | CC(C)c1cc(C2CCN(C(=O)Cn3nc4ccccc4n3)CC2)[nH]n1 | 0.685
57 | COC(=O)CN1CCN(c2nc3c(s2)c(C)nn3C)C(C)C1=O (centres undefined) | 3.27
58 | COCCCN1C(=O)CC[C@H]2CN(Cc3ccc4nonc4c3)CC[C@H]21 | 2.46
59 | COc1cc(C(=O)NCCS(=O)(=O)N(C)C)c2ccccc2n1 | -0.0932
60 | c1ccc(C2CN(C3CC3)CC3(CCN(Cc4ncc[nH]4)CC3)C2)cc1 (centres undefined) | 7.31
61 | O=C(C1NCCc2[nH]cnc21)N1CCC2(C=Cc3ccccc32)CC1 (centres undefined) | 5.19
62 | Cc1cccc(CN2CCC(n3cc(CCO)nn3)CC2)c1C | 0.636
63 | Cc1cnc(C)c(-c2cc(O)c3c(c2)CN(c2ncccn2)CCO3)n1 | 6.13
64 | CCSc1ncc(-c2cc(C3CC3)nc(N)c2C#N)cn1 | 6.99
65 | Cc1cc(C(=O)NCCCn2nccc2C2CC2)c(=O)[nH]c1C | 9
66 | CCOCCNCc1cc(O)c2cc(C)ccc2n1 | -2.04

Row | SMILES | cytotoxicity at 10 µM [%]
67 | O=S(=O)(c1ccc(-c2cnco2)cc1)N1CCCC2(CCNCC2)CC1 | -11.2
68 | CC(C)CN1CC(c2nc(-c3ccsc3)c[nH]2)CC1=O (centres undefined) | 6.65
69 | CCCc1nc(CN(CC)C(=O)c2ccc3c(c2)nnn3C)no1 | 9.43
70 | COc1cccc(OC)c1C(C(=O)O)N(C)Cc1c(C)n[nH]c1C (centres undefined) | 2.14
71 | O=C(CCOc1ccccc1)N1CCCC(c2ncc[nH]2)C1 (centres undefined) | -2.68
72 | CN(Cc1ccncn1)C(=O)C1(Oc2ccc(Cl)cc2)CCNCC1 | 18.5
73 | Cc1cccc(OC2CCN(Cc3ncc[nH]3)CC2)c1 | -7.15
74 | CCc1nc(C)c(C(=O)NCC2COc3cc(OC)ccc3C2)o1 (centres undefined) | 54.6
75 | CCCn1ncc2c(C(=O)Nc3n[nH]c(SC)n3)cc(C3CC3)nc21 | 1.52
76 | O=C(Cn1ccnc1)N1C[C@@H]2CC[C@H](Oc3ccccc3Cl)[C@@H]2C1 | 11.9
77 | CC(C(=O)Nc1ccc(N2CCOCC2)nc1)n1cncn1 (centres undefined) | -33.9
78 | Cc1cc(C)n(CC2CN(c3nnc(C)c(C)c3C#N)CCO2)n1 (centres undefined) | -18.2
79 | Cc1cnn(CC2CCCN2Cc2nc(C)c3ccccc3n2)c1 (centres undefined) | -8.94
80 | COc1ccc2cc(CNCc3c(C)nn(C)c3N(C)C)ccc2c1 | -20.4
81 | CCc1nccn1C1CCCN(C(=O)C2=NN(C)C(=O)CC2)C1 (centres undefined) | -17.7
82 | CS(=O)(=O)NCC1CCCN(C(=O)c2ccc(F)c(F)c2)C1 (centres undefined) | -10.3
83 | Cn1cnc2c1CCN(Cc1nc(Cc3ccccc3)no1)C2 | -7.99
84 | O=C(CN1CCOC(Cn2cccn2)C1)Nc1nccs1 (centres undefined) | 3.64
85 | Cn1cnc2c1CCN(Cc1nc(-c3ccsc3)no1)C2 | -3.29
86 | COc1ccc(CNCc2ccc(N3CCCCC3)nc2)cc1OC | 1.92
87 | Cc1nn(C)c(C)c1CC(=O)N1CCC(Nc2cccnn2)CC1 | -8.8
88 | COC(=O)c1ccc(S(=O)(=O)NCc2cccnc2N(C)C)cc1 | 9.3

Row | SMILES | cytotoxicity at 10 µM [%]
89 | CC(C)c1nc(CN(C)C2CCN(CCNS(C)(=O)=O)C2)no1 (centres undefined) | -8.48
90 | Cc1cc(-c2nccs2)nc(C2CCN(Cc3ccc(F)cc3)CC2)n1 | 6.54
91 | O=C(C[C@@H]1COC[C@H]2CN(CC3CC3)C[C@@H]12)NCc1cccnc1 | 9.21
92 | O=C(NC1CCC1)[C@@H]1CCO[C@@H]2CCN(C3CCCC3)C[C@@H]21 | 11.4
93 | c1ccc(CN2CCC3(CC2)CC(Nc2nccs2)CO3)nc1 (centres undefined) | -78.2
94 | CCc1nc2ccccc2c(=O)n1CC1(O)CCN(S(C)(=O)=O)CC1 | -3.5
95 | CS(=O)(=O)NCc1cncc2c1CCN(CC1CCOC1)C2 (centres undefined) | 12.7
96 | Cn1cnc(S(=O)(=O)N2CC3(CCN(c4ccccc4)C3)C2)c1 | -91.7
97 | O=C(Cc1cccnc1)N1CCC2(CC1)CCN(C1CCOC1)C2 (centres undefined) | -2.52
98 | CC(C)c1nn(C)c(Cl)c1CNC1CCOc2ccccc21 (centres undefined) | 53.2
99 | COCC(=O)N1CCC(c2nc3ccc(-c4ccncc4)cn3n2)CC1 | 10.2
100 | Cc1noc(C)c1CN1CCc2ncnc(-c3ccccc3)c2CC1 | -89.9
101 | COc1cccc(CN2C[C@@H]3COC[C@]3(COCc3ccccn3)C2)c1 | -88.8
102 | COc1ccc(-c2nc(C3CCNCC3)cc3c2ncn3C)cc1 | -124
103 | COc1ccc(CN2CC[C@H]3O[C@@H](C(=O)NCC4CC4)CC[C@H]32)cc1 | 7.31
104 | c1cc(COC[C@H]2CCC[C@]23CNCCO3)ccn1 | -99.1
105 | O=C1NC2(CCN(CC3CC3)CC2)CC1c1ccccc1 (centres undefined) | -7.64
106 | O=C(NCC(F)(F)F)C1=NOC2(CCCNC2)C1 (centres undefined) | 2.16
107 | CC(C)COC[C@H]1CC[C@H]2[C@H](CCN2C(=O)c2ccncc2F)O1 | -0.171
108 | Cn1ccc(NC(=O)CN2C[C@@H]3CC[C@H]2CN(S(C)(=O)=O)C3)n1 | -14.2
109 | CCCS(=O)(=O)N1C[C@H]2CC[C@@H](C1)N(Cc1cscn1)C2=O | 12.8

From ChEMBL document CHEMBL4513216, “Probing the Open Global Health Chemical Diversity Library for Multistage-Active Starting Points for Next-Generation Antimalarials” (ACS Infect Dis, 2020)
